Screens (PubChem)
INS-1E ATP HTS – protection of INS-1E cells from cytokine death, primary screen, ATP luminescence, single point | INS-1E cytokine-induced death, 48 h; normalised: neutral wells 0, positive control 100 | protection from cytokine-induced ATP loss, % at 10 µM | 20,000 tested, 0.1% active | AID 488910, 2010;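 active means mean replicate protection from cytokine-induced ATP loss at least 50% and at least 75% of replicates each reaching 50%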
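Test system: INS-1E rat cells | Quantity: 8000 cells per well | Medium: Phenol-red-free RPMI with 5% fetal bovine serum | Reagent: Cytokine cocktail of IFN-γ, TNF-α and IL-1β | Doses: One compound concentration, pin transfer | Timing: 48 h co-treatment, 10 min post-lysis read | Technique: Luminescent ATP assay (CellTiter-Glo)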
A1 apoptosis 2 – A1 inhibitors via caspase activation, primary screen, cell-based, luminescence, HTS, two replicates. MEF A1-2A-BIM cells, caspase-Glo luminescence, 3 h; percent of clofoctol response, DMSO zero. AID 2465, 2010. 24,000 tested, under 10 active. caspase activation, % (test concentration not listed); in the data active means caspase activation above about 5.9%
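Material: A1-2A-BIM-expressing MEF cells. Buffer or medium: RPMI-1640 plus 10% FBS. Incubation: cells settled overnight, compound exposure 3 h at 37 °C, 5% CO2. Signal: Caspase-Glo 3/7 luminescence, 1 h at room temperature.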
T cruzi intra – inhibitors of intracellular Trypanosoma cruzi, primary screen, cell-based, plate reader, single point, set 2; intracellular Trypanosoma cruzi in host cells; activity score (inhibition), % at 5.01 µM; 22,000 tested, 4.9% active; in the data active means activity score above about 55%;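 further: parasites and compound incubated about four days before reading; 0% = median of neutral control wells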
* hit, by the source's call; · = not tested or not shown. The full list was thinned out, with hits kept by preference.

SMILES	INS-1E ATP HTS	A1 apoptosis 2	T cruzi intra
C[C@@H]1CCCCO[C@@H](CN(C)S(=O)(=O)c2cccs2)[C@@H](C)CN([C@H](C)CO)C(=O)c2cc(NC(=O)Nc3ccc(C(F)(F)F)cc3)ccc2O1	-12	0	67*
C[C@@H]1CN([C@H](C)CO)C(=O)Cc2cc(NC(=O)C3CCCCC3)ccc2O[C@H]1CN(C)Cc1ccc(Oc2ccccc2)cc1	-75	·	76*
Cc1ccc(S(=O)(=O)Nc2ccc3c(c2)CC(=O)N([C@H](C)CO)C[C@H](C)[C@H](CN(C)Cc2ccc(C(F)(F)F)cc2)O3)cc1	-6	·	34
C[C@@H]1CN([C@H](C)CO)C(=O)c2cc(NC(=O)Nc3cccc4ccccc34)ccc2O[C@H]1CN(C)Cc1ccc(Cl)c(Cl)c1	-34	-1	58*
C[C@@H]1CN([C@@H](C)CO)C(=O)c2cccc(NC(=O)Nc3ccc4c(c3)OCO4)c2O[C@@H]1CN(C)Cc1ccc(C(=O)Nc2ccccc2N)cc1	22	0	54
C[C@H](CO)N1C[C@H](C)[C@@H](CN(C)S(=O)(=O)c2cn(C)cn2)OCCCC[C@H](C)Oc2ccc(NS(=O)(=O)c3cccs3)cc2C1=O	·	1	·
Cc1noc(C)c1NC(=O)Nc1ccc2c(c1)C(=O)N([C@@H](C)CO)C[C@@H](C)[C@@H](CN(C)Cc1ccc3c(c1)OCO3)O2	-7	2	-29
Cc1ccc(S(=O)(=O)Nc2cccc3c2O[C@H](CN(C)C(=O)Nc2cccc4ccccc24)[C@@H](C)CN([C@@H](C)CO)C3=O)cc1	8	1	9
Cc1ccc(S(=O)(=O)Nc2ccc3c(c2)CC(=O)N([C@@H](C)CO)C[C@@H](C)[C@@H](CN(C)S(=O)(=O)c2ccc(C)cc2)O3)cc1	-5	2	62*
C[C@H](CO)N1C[C@H](C)[C@@H](CN(C)Cc2ccc(C(=O)Nc3ccccc3N)cc2)Oc2ccc(N(C)C)cc2CC1=O	·	-1	·
C[C@@H]1CN([C@H](C)CO)C(=O)c2cccc(NC(=O)Nc3ccc(C(F)(F)F)cc3)c2O[C@@H]1CN(C)Cc1ccc(Oc2ccccc2)cc1	-54	·	79*
Cc1ccc(/C=N/NC(=O)CCCCCC(=O)O)o1	-3	0	-15
COc1ccc(S(=O)(=O)N(C)C[C@H]2OCCCC[C@H](C)Oc3ccc(NC(=O)Nc4ccc(C(F)(F)F)cc4)cc3C(=O)N([C@H](C)CO)C[C@H]2C)cc1	·	0	·
CNC[C@@H]1OCCCC[C@@H](C)Oc2ccc(NC(=O)Nc3ccc(OC)cc3)cc2C(=O)N([C@H](C)CO)C[C@@H]1C	9	·	-19
COc1ccc(CN(C)C[C@H]2OCCCC[C@H](C)Oc3ccc(NC(=O)Nc4ccc(C(F)(F)F)cc4)cc3C(=O)N([C@H](C)CO)C[C@@H]2C)cc1	·	1	·
COc1ccc(CN(C)C[C@H]2Oc3ccc(NS(=O)(=O)c4ccc(OC)cc4)cc3CC(=O)N([C@H](C)CO)C[C@H]2C)cc1	3	0	64*
C[C@H]1CN([C@@H](C)CO)C(=O)c2cc(NS(C)(=O)=O)ccc2O[C@H]1CN(C)S(C)(=O)=O	·	·	-4
C[C@@H]1CCCCO[C@@H](CN(C)S(=O)(=O)c2ccc(Cl)cc2)[C@@H](C)CN([C@H](C)CO)C(=O)c2cc(NC(=O)Nc3ccc4c(c3)OCO4)ccc2O1	2	·	20
CC(C)NC(=O)Nc1ccc2c(c1)C(=O)N([C@@H](C)CO)C[C@@H](C)[C@@H](CN(C)C(=O)C1CCCCC1)OCCCC[C@@H](C)O2	·	0	·
C[C@@H]1CN([C@@H](C)CO)C(=O)c2cc(NC(=O)Cc3cn(C)c4ccccc34)ccc2O[C@H]1CN(C)C(=O)NC1CCCCC1	-14	1	3
C[C@@H]1CCCCO[C@@H](CN(C)C(=O)Nc2ccc3c(c2)OCO3)[C@@H](C)CN([C@@H](C)CO)C(=O)c2cc(NC(=O)Nc3ccc(C(F)(F)F)cc3)ccc2O1	·	0	·
Cc1noc(C)c1NC(=O)N(C)C[C@@H]1OCCCC[C@@H](C)Oc2ccc(N(C)C)cc2C(=O)N([C@@H](C)CO)C[C@@H]1C	·	1	·
C[C@@H]1CN([C@H](C)CO)C(=O)c2cccc(NC(=O)c3ccncc3)c2O[C@@H]1CN(C)Cc1ccc(C(=O)O)cc1	11	-1	43
C[C@H]1CN([C@@H](C)CO)C(=O)Cc2cc(NC(=O)Nc3ccc(F)cc3)ccc2O[C@@H]1CN(C)Cc1ccc(C(=O)Nc2ccccc2N)cc1	6	-1	33
Cc1ccc(S(=O)(=O)Nc2cccc3c2O[C@@H](CN(C)Cc2ccncc2)[C@@H](C)CN([C@H](C)CO)C3=O)cc1	8	·	21
SMILES	INS-1E ATP HTS	A1 apoptosis 2	T cruzi intra
C[C@@H]1CN([C@@H](C)CO)C(=O)c2cc(NC(=O)Nc3ccc(C(F)(F)F)cc3)ccc2O[C@@H]1CN(C)Cc1ccc(Cl)c(Cl)c1	-46	0	75*
C[C@H](CO)N1C[C@H](C)[C@H](CN(C)S(=O)(=O)c2ccc(F)cc2)Oc2ccc(NC(=O)Nc3ccc(C(F)(F)F)cc3)cc2CC1=O	-67	1	69*
C[C@H]1CN([C@@H](C)CO)C(=O)Cc2cc(NC(=O)Nc3ccc(C(F)(F)F)cc3)ccc2O[C@H]1CN(C)CC1CCCCC1	-56	·	72*
C[C@H]1CN([C@@H](C)CO)C(=O)CCCn2nncc2CO[C@H]1CN(C)Cc1ccc(Oc2ccccc2)cc1	·	-1	-14
C[C@@H]1CN([C@H](C)CO)C(=O)c2cc(NC(=O)Nc3cccc4ccccc34)ccc2O[C@H]1CN(C)Cc1ccc(Oc2ccccc2)cc1	·	1	53
C[C@@H]1CN([C@@H](C)CO)C(=O)Cc2cc(NS(=O)(=O)c3cccs3)ccc2O[C@@H]1CN(C)CC1CC1	9	0	7
COc1ccc(CN(C)C[C@H]2Oc3ccc(NC(=O)C4CCCCC4)cc3CC(=O)N([C@@H](C)CO)C[C@@H]2C)cc1	-1	·	64*
C[C@@H]1CN([C@H](C)CO)C(=O)c2cccc(NS(C)(=O)=O)c2O[C@H]1CN(C)S(=O)(=O)c1ccc(Cl)cc1	2	0	-10
Cc1cc(C(=O)Nc2cccc3c2O[C@H](CN(C)S(=O)(=O)c2ccc(Cl)cc2)[C@H](C)CN([C@H](C)CO)C3=O)n(C)n1	-1	·	6
COc1ccc(S(=O)(=O)Nc2ccc3c(c2)CC(=O)N([C@H](C)CO)C[C@H](C)[C@H](CN(C)Cc2ccc(-c4ccccc4)cc2)O3)cc1	-28	-1	25
C[C@H]1CN([C@@H](C)CO)C(=O)c2cccc(NC(=O)CCCCCC(=O)Nc3ccccc3N)c2O[C@H]1CN(C)Cc1ccc(Cl)c(Cl)c1	9	1	70*
C[C@H](CO)N1C[C@H](C)[C@H](CN(C)Cc2ccc(C(F)(F)F)cc2)Oc2ccc(NC(=O)Nc3cccc4ccccc34)cc2CC1=O	-39	·	79*
C[C@H](CO)N1C[C@H](C)[C@@H](CN(C)Cc2ccc3c(c2)OCO3)Oc2c(NC(=O)Nc3ccc(F)cc3)cccc2C1=O	-8	0	60*
C[C@@H]1CN([C@@H](C)CO)C(=O)Cc2cc(NS(=O)(=O)c3ccccc3)ccc2O[C@@H]1CN(C)S(=O)(=O)c1ccc(Cl)cc1	-6	0	67*
